The source of these data is ChEMBL document CHEMBL1129245, “N-heteroaryl-2-phenyl-3-(benzyloxy)piperidines: a novel class of potent orally active human NK1 antagonists” (J Med Chem, 1996).

For series [1], the system named is Rattus norvegicus. The series is described as follows: Plasma concentration after 3 mg/kg peroral dosing in rat at 0.25 hr. It is filed as ADME, organism-based. Set-up: dose 3 mg/kg, route oral. To be noted: in vivo, po.
Series [2] relates to Rattus norvegicus. The series is described as follows: Plasma concentration after 3 mg/kg peroral dosing in rat at 0.5 hr. The format is ADME, organism-based. Set-up: dose 3 mg/kg, route oral. To be noted: in vivo, po.
Series [3] deals with Rattus norvegicus. The series is described as follows: Plasma concentration after 3 mg/kg peroral dosing in rat at 1 hr. It is filed as ADME, organism-based. Set-up: dose 3 mg/kg, route oral. To be noted: in vivo, po.
Series [4] can be described thus: Plasma clearance after intravenous administration iv dosing of 3 mg/kg in rat. The format is ADME, organism-based. Set-up: dose 3 mg/kg, route intravenous.
In series [5] the test system is Rattus norvegicus. Kind of series: Plasma concentration after 3 mg/kg peroral dosing in rat at 2 hr. Set-up: dose 3 mg/kg, route oral. It is filed as ADME, organism-based. The following applies: in vivo, po.
For series [6], the system named is Rattus norvegicus. Kind of series: Plasma concentration after 3 mg/kg peroral dosing in rat at 4 hr. The following applies: in vivo, po. More on the design: dose 3 mg/kg, route oral. It is filed as ADME, organism-based.
The subject of series [7] is Rattus norvegicus. The series is described as follows: Plasma concentration after 3 mg/kg peroral dosing in rat at 6 hr. It is filed as ADME, organism-based. More on the design: dose 3 mg/kg, route oral. The following applies: in vivo, po.
In series [8] the test system is Rattus norvegicus. The series is described as follows: Plasma concentration after 3 mg/kg peroral dosing in rat at 8 hr. It is filed as ADME, organism-based. Set-up: dose 3 mg/kg, route oral. The following applies: in vivo, po.
Series [9] is described as follows: Plasma volume of distribution of the 3 mg/kg in rat. It is filed as ADME, organism-based. Set-up: dose 3 mg/kg. The essentials:
(§1)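 Rats given compound intravenously and orally in solution. Three rats per time point sampled for plasma drug levels. Pharmacokinetic parameters calculated from the plasma concentration–time data using standard equations. Data reported as mean ± SEM.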

Series [10] is described as follows: Bioavailability in rat. It is filed as ADME, organism-based. The following applies: in vivo.
In series [11] the test system is Rattus norvegicus. Kind of series: Plasma concentration of 3 mg/kg iv after 0.25 hr in rats. It is filed as ADME, organism-based. More on the design: dose 3 mg/kg, route intravenous. The following applies: in vivo. The essentials:
as §1

The test system of series [12] is Rattus norvegicus. The series is described as follows: Plasma concentration of 3 mg/kg iv after 0.5 hr in rats. The format is ADME, organism-based. The following applies: in vivo. More on the design: dose 3 mg/kg, route intravenous. The essentials:
as §1

Series [13] relates to Rattus norvegicus. The series is described as follows: Plasma concentration of 3 mg/kg iv after 1 hr in rats. The format is ADME, organism-based. More on the design: dose 3 mg/kg, route intravenous. The following applies: in vivo. The essentials: as §1
For series [14], the system named is Rattus norvegicus. The series is described as follows: Plasma concentration of 3 mg/kg iv after 2 hr in rats. More on the design: dose 3 mg/kg, route intravenous. It is filed as ADME, organism-based. To be noted: in vivo. The essentials: as §1
Series [15] deals with Rattus norvegicus. The series is described as follows: Plasma concentration of 3 mg/kg iv after 4 hr in rats. It is filed as ADME, organism-based. More on the design: dose 3 mg/kg, route intravenous. The following applies: in vivo. The essentials:
as §1

In series [16] the test system is Rattus norvegicus. Kind of series: Plasma concentration of 3 mg/kg iv after 6 hr in rats. It is filed as ADME, organism-based. Set-up: dose 3 mg/kg, route intravenous. The following applies: in vivo. The procedure, abridged:
as §1

Series [17] deals with Substance-P receptor (Homo sapiens, UniProt P25103). The series is described as follows: Displacement of [125 I]-Tyr8 SP from the cloned human Tachykinin receptor 1 expressed in CHO cells. The format is cell-based.
Sequence of Substance-P receptor (P25103 whole entry): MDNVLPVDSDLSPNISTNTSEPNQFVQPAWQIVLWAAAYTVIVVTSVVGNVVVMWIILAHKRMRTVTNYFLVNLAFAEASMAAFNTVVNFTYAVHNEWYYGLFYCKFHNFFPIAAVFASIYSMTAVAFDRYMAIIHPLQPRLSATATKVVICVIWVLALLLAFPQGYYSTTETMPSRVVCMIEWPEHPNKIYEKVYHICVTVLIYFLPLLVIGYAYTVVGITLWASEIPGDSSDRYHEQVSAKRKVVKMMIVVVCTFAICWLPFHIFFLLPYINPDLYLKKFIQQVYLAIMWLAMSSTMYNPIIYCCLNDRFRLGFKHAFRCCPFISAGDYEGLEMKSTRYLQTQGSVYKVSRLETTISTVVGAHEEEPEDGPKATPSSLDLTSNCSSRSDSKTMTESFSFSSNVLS
The subject of series [18] is Rattus norvegicus. Kind of series: Plasma concentration after 3 mg/kg peroral dosing in rat at 0.083 h. The format is ADME, organism-based. Set-up: dose 3 mg/kg, route oral. To be noted: in vivo, po.
The species named for series [19] is Oryctolagus cuniculus. Kind of series: Displacement of [3H]diltiazem from rabbit skeletal muscle calcium channel. The format is tissue-based. To be noted: Muscle tissue.

By clearance is commonly meant the rate of elimination divided by the concentration. A low value points to a low capacity for elimination. The Vd is a proportionality between amount in the body and measured concentration, not a real space. For orientation: bioavailability means the share of a dose that reaches the circulation, judged against a reference dose that is usually intravenous. By IC50 is commonly meant the concentration needed to halve the response being measured. The low end stands for higher potency, the high end for lower potency. Regarding `FC(F)(F)c1cc(CO[C@H]2CCCN(Cc3nnc[nH]3)[C@H]2c2ccccc2)cc(C(F)(F)F)c1`, the Concentration is 116 ng/mL in series [1]; 35.1 ng/mL in [2]; 33.7 ng/mL in [3]; 36.9 ng/mL in series [5]; 11.2 ng/mL in [6]; under 10 ng/mL in series [7]. In addition, the Concentration in series [8] is under 10 ng/mL; in series [11], 826 ng/mL; in series [12] it was 581 ng/mL; in [13], 304 ng/mL; in [14], 71.3 ng/mL; in series [15] it was 13.2 ng/mL. Besides, the Concentration in series [16] was under 10 ng/mL; in series [18] it was 40.1 ng/mL. Further, the clearance in series [4] was found to be 44 mL/min/kg. Further, the Vd in [9] was determined as 2.6 L/kg. In series [10], the bioavailability was 18%. For the same compound, the IC50 in [17] stood at 0.22 nM.

Consider `FC(F)(F)c1cc(CO[C@H]2CCCN(Cc3nn[nH]n3)[C@H]2c2ccccc2)cc(C(F)(F)F)c1`, for which the Binding affinity in series [19] was over 5 µM.

Take `FC(F)(F)c1cc(CO[C@H]2CCCN(Cc3ncc[nH]3)[C@H]2c2ccccc2)cc(C(F)(F)F)c1`: the Binding affinity in series [19] worked out at 2.06 µM. In addition, the IC50 in series [17] came to 0.53 nM.
